Laboratory results as given in ChEMBL document CHEMBL5335790, “Design, synthesis and biological evaluation of novel 2,4-thiazolidinedione derivatives able to target the human BAG3 protein” (Eur J Med Chem, 2023).
Calls of active or inactive are those of the source. The calls are words filed in the database; no cut-off is given here.

Tests used:
HD-MB03 [1] = assay: Antiproliferative activity against human HD-MB03 cells assessed as cell growth inhibition incubated for 72 hrs by resazurin dye based analysis; assay type: functional
How it was run: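 Cells seeded at 2000/well, treated 24 h later with compounds in a 6-point 2-fold dose series, duplicate wells, two independent experiments. After 72 h, resazurin was added at 44 µM final for 3 h at 37 °C and fluorescence was read at 590 nm. Viability was normalized to 1 µM bortezomib (positive) and 0.5% DMSO (negative) controls. GI50 is the mean ± SEM of dose-response curves.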

HD-MB03 [2] = assay: Induction of cell cycle arrest in human HD-MB03 cells assessed as accumulation of cells at S phase at 10 uM incubated for 48 hrs by RNase/PI staining based cytofluorimetric analysis (reference value: 40.9%); assay type: functional
HD-MB03 [3] = assay: Induction of cell cycle arrest in human HD-MB03 cells assessed as accumulation of cells at G1 phase at 10 uM incubated for 72 hrs by RNase/PI staining based cytofluorimetric analysis (reference value: 54.7%); assay type: functional
HD-MB03 [4] = assay: Induction of autophagy in human HD-MB03 cells assessed as increase in LC3 green fluorescence at 20 uM incubated for 24 hrs in presence of chloroquine by immunofluorescence analysis; assay type: functional, cell-based
How it was run: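 HD-MB03 cells transfected with a fluorescent LC3 plasmid, then treated 24 h later with 20 µM, alone or with chloroquine, for 24 h. Live cells stained 30 min with 50 nM LysoTracker Red and 10 µM Hoechst, then imaged by confocal microscopy. Fluorescence per field was expressed relative to DMSO control set to 1. Mean ± SD of three experiments; 2-way ANOVA.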

HD-MB03 [5] = assay: Induction of autophagy in human HD-MB03 cells assessed as autophagic vacuole formation in presence of chloroquine at 20 uM incubated for 24 hrs by bright field imaging analysis; assay type: functional, cell-based
HD-MB03 [6] = assay: Sensitization of chemotherapy induced cytotoxicity against human HD-MB03 cells assessed as inhibition of cell growth at 1.25 uM incubated for 72 hrs in presence of 0.25 unit of vincristine, etoposide, cisplatin, cyclophosphamide by resazurin dye based analysis (reference value: 73.44 +/- 0.92%); assay type: functional
HD-MB03 [7] = assay: Sensitization of chemotherapy induced cytotoxicity against human HD-MB03 cells assessed as inhibition of cell growth at 1.25 uM incubated for 72 hrs in presence of 2 unit of vincristine, etoposide, cisplatin, cyclophosphamide by resazurin dye based analysis (reference value: 97.7 +/- 1.3%); assay type: functional
HD-MB03 [8] = assay: Sensitization of chemotherapy induced cytotoxicity against human HD-MB03 cells assessed as inhibition of cell growth at 2.5 uM incubated for 72 hrs in presence of 0.25 unit of vincristine, etoposide, cisplatin, cyclophosphamide by resazurin dye based analysis (reference value: 73.44 +/- 0.92%); assay type: functional
HD-MB03 [9] = assay: Sensitization of chemotherapy induced cytotoxicity against human HD-MB03 cells assessed as inhibition of cell growth at 5 uM incubated for 72 hrs in presence of 1 unit of vincristine, etoposide, cisplatin, cyclophosphamide by resazurin dye based analysis (reference value: 91.53 +/- 1.15%); assay type: functional
HD-MB03 [10] = assay: Sensitization of chemotherapy induced cytotoxicity against human HD-MB03 cells assessed as inhibition of cell growth at 10 uM incubated for 72 hrs in presence of 2 unit of vincristine, etoposide, cisplatin, cyclophosphamide by resazurin dye based analysis (reference value: 97.7 +/- 1.3%); assay type: functional
HD-MB03 [11] = assay: Sensitization of chemotherapy induced cytotoxicity against human HD-MB03 cells assessed as inhibition of cell growth at 20 uM incubated for 72 hrs in presence of 0.12 unit of vincristine, etoposide, cisplatin, cyclophosphamide by resazurin dye based analysis (reference value: 51.43 +/- 1.17%); assay type: functional

SMILES: CC(C(=O)N1CCOCC1)N1C(=O)S/C(=C\c2cccc(O)c2O)C1=O (racemic)
- GI50 (HD-MB03 [1]): 11.2 µM
- Activity (HD-MB03 [2]): 41.44%
- Activity (HD-MB03 [3]): 74%
- Activity (HD-MB03 [4]): inactive
- Activity (HD-MB03 [5]): inactive
- inhibition at 1.25 µM (HD-MB03 [6]): 70.3%
- inhibition at 1.25 µM (HD-MB03 [7]): 96.6%
- inhibition at 2.5 µM (HD-MB03 [8]): 69.9%
- inhibition at 5 µM (HD-MB03 [9]): 92%
- inhibition at 10 µM (HD-MB03 [10]): 93.2%
- inhibition at 20 µM (HD-MB03 [11]): 75%
